According to ChEMBL document CHEMBL5154773, “Development of Sulfamoylated 4-(1-Phenyl-1H-1,2,3-triazol-4-yl)phenol Derivatives as Potent Steroid Sulfatase Inhibitors for Efficient Treatment of Breast Cancer” (J Med Chem, 2022):
Active and inactive are the calls of the source. The calls are words filed in the database; no cut-off is given here.

Key:
[1] = biological target: T1, Steryl-sulfatase (Homo sapiens) (UniProt P08842); experiment: Inhibition of STS in human MCF7 cells assessed as residual enzyme activity using [3H]E1S as substrate at 100 nM incubated for 20 hrs by radioisotope cellular assay relative to control; assay type: cell-based
T1 sequence (whole entry): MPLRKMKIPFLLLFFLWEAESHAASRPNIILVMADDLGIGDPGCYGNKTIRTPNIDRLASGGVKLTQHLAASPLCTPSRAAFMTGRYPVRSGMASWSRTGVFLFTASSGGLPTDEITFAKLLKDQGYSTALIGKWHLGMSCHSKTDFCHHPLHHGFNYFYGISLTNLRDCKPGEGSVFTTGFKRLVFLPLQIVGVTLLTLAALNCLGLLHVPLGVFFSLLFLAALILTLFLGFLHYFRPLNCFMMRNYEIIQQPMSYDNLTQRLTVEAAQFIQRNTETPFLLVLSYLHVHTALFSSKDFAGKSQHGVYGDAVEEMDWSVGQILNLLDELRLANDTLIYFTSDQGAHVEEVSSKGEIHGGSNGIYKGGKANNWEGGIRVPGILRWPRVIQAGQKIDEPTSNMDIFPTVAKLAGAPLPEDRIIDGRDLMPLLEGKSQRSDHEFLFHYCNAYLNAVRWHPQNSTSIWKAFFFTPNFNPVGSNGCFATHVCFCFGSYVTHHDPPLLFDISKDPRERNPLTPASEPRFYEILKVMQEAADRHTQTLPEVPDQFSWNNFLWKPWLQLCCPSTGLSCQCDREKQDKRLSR
Summary of the method: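 MCF-7 cells were grown in DMEM with 10% FBS to 80% confluence, then seeded at 1 × 10⁵ cells/well. Cells were incubated 20 h at 37 °C, 5% CO₂, in serum-free medium with [³H]E1S (3 nM, 4 × 10⁴ Bq), with or without inhibitor at 100, 10 or 1 nM. The hydrolysis product in the collected medium was extracted into toluene and counted by scintillation. Run in triplicate.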

[2] = Toxicity in BALB/c mouse allografted with mouse 67NR cells assessed as effect on hematocrit levels at 50 mg/kg, po for 5 days a week; assay type: organism-based; settings: in vivo, 168 h, time 1 weeks
[3] = Toxicity in BALB/c mouse assessed as maximum tolerated dose administered orally for 5 days a week; settings: in vivo, route po, time 1 weeks
Summary of the method: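 Female Balb/c mice, three per dose, were dosed per os, starting at 10 mg/kg/day and then at 20 and 50 mg/kg, 5 days a week for 2 weeks. Body weight and general health were followed. At autopsy, liver, kidney and spleen were weighed and examined macroscopically.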

[4] = tested on: Mus musculus; experiment: In vivo inhibition of STS in BALB/c mouse allografted with mouse 67NR cells assessed as reduction in estradiol level in plasma at 50 mg/kg, po administered 5 days a week by ELISA; assay type: functional, organism-based; settings: time 1.0 weeks
[5] = Toxicity in BALB/c mouse allografted with mouse 67NR cells assessed as decrease in spleen weight at 50 mg/kg, po for 5 days a week; assay type: organism-based; settings: in vivo, 168 h, time 1 weeks
[6] = Toxicity in BALB/c mouse assessed as weight change of liver at 10 to 50 mg/kg, po for 5 days a week for 2 weeks; assay type: organism-based; settings: in vivo, 336 h, dose 10-50 mg/kg
Summary of the method: (§1)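 Female BALB/c mice, three per dose, received oral doses of 10 mg/kg/day, 5 days a week for 2 weeks. Later mice received 20 or 50 mg/kg. Body weight and general health, including feces, were followed. After cervical dislocation, liver, kidney and spleen were weighed, and liver, kidneys, intestines and spleen were assessed macroscopically.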

[7] = Toxicity in BALB/c mouse assessed as macroscopic changes in kidneys at 10 to 50 mg/kg, po for 5 days a week for 2 weeks; assay type: organism-based; settings: in vivo, 336 h, dose 10-50 mg/kg; summary of the method: as §1
[8] = Antitumor activity against mouse 67NR cells allografted in BALB/c mouse assessed as tumor growth inhibition at 50 mg/kg, po for 5 days a week and measured 3 times a week relative to control; assay type: functional; settings: 168 h, time 1 weeks, read-out: TGI
Summary of the method: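 Female BALB/c mice, 7–8 weeks old, received 1.5 × 10⁵ 67NR cells in 0.05 mL Hanks fluid into the mammary fat pad. At about 50 mm³ average tumor volume, mice were randomized to six groups of nine. Dosing was 50 mg/kg b.w. orally, 5 days a week, for 17 days of observation. Tumor volume was measured three times weekly. TGI was calculated from tumor volume versus the control group, using one-way ANOVA with Dunnett test.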

[9] = Toxicity in BALB/c mouse allografted with mouse 67NR cells assessed as effect on erythrocyte count at 50 mg/kg, po for 5 days a week; assay type: organism-based; settings: in vivo, 168 h, time 1 weeks
[10] = Toxicity in BALB/c mouse assessed as toxic effects at 10 to 50 mg/kg, po for 5 days a week for 2 weeks; assay type: organism-based; settings: in vivo, 336 h, dose 10-50 mg/kg; summary of the method: as §1
[11] = Toxicity in BALB/c mouse allografted with mouse 67NR cells assessed as increase in granulocyte count at 50 mg/kg, po for 5 days a week; assay type: organism-based; settings: in vivo, 168 h, time 1 weeks
[12] = Toxicity in BALB/c mouse allografted with mouse 67NR cells assessed as enlarged liver at 50 mg/kg, po for 5 days a week; assay type: organism-based; settings: in vivo, 168 h, time 1 weeks
[13] = Toxicity in BALB/c mouse assessed as change in feces consistency at 50 mg/kg, po for 5 days a week for 2 weeks; assay type: organism-based; settings: in vivo, 336 h; summary of the method: as §1
[14] = Toxicity in BALB/c mouse allografted with mouse 67NR cells assessed as increase in monocyte count at 50 mg/kg, po for 5 days a week; assay type: organism-based; settings: in vivo, 168 h, time 1 weeks
[15] = (§2) In vivo inhibition of STS in BALB/c mouse allografted with mouse 67NR cells assessed as residual enzyme activity in liver lysates using [3H]E1S as substrate at 50 mg/kg, po for 5 days a week followed by incubation of […] with [3H]E1S for 3 hrs by radioisotope enzymatic assay (reference value: 100%); assay type: functional; settings: time 1 weeks
[16] = Toxicity in BALB/c mouse assessed as macroscopic changes in intestines at 10 to 50 mg/kg, po for 5 days a week for 2 weeks; assay type: organism-based; settings: in vivo, 336 h, dose 10-50 mg/kg; summary of the method: as §1
[17] = as §2, with “tumor” for “liver”; assay type: functional, Neoplasm; settings: time 1 weeks
[18] = Toxicity in BALB/c mouse assessed as macroscopic changes in spleen at 10 to 50 mg/kg, po for 5 days a week for 2 weeks; assay type: organism-based; settings: in vivo, 336 h, dose 10-50 mg/kg; summary of the method: as §1
[19] = Toxicity in BALB/c mouse allografted with mouse 67NR cells assessed as decrease in lymphocyte count at 50 mg/kg, po for 5 days a week; assay type: organism-based; settings: in vivo, 168 h, time 1 weeks
[20] = Toxicity in BALB/c mouse allografted with mouse 67NR cells assessed as increase in blood urea levels at 50 mg/kg, po for 5 days a week; assay type: organism-based; settings: in vivo, 168 h, time 1 weeks
[21] = Toxicity in BALB/c mouse assessed as weight change of kidney at 10 to 50 mg/kg, po for 5 days a week for 2 weeks; assay type: organism-based; settings: in vivo, 336 h, dose 10-50 mg/kg; summary of the method: as §1
[22] = Toxicity in BALB/c mouse assessed as weight change of spleen at 10 to 50 mg/kg, po for 5 days a week for 2 weeks; assay type: organism-based; settings: in vivo, 336 h, dose 10-50 mg/kg; summary of the method: as §1
[23] = Toxicity in BALB/c mouse assessed as macroscopic changes in liver at 10 to 50 mg/kg, po for 5 days a week for 2 weeks; assay type: organism-based; settings: in vivo, 336 h, dose 10-50 mg/kg; summary of the method: as §1
[24] = Toxicity in BALB/c mouse allografted with mouse 67NR cells assessed as effect on hemoglobin levels at 50 mg/kg, po for 5 days a week; assay type: organism-based; settings: in vivo, 168 h, time 1 weeks
[25] = Toxicity in BALB/c mouse assessed as body weight loss at 10 to 50 mg/kg, po for 5 days a week for 2 weeks; assay type: organism-based; settings: in vivo, 336 h, dose 10-50 mg/kg; summary of the method: as §1
[26] = Toxicity in BALB/c mouse allografted with mouse 67NR cells assessed as increase in alanine aminotransferase levels in plasma at 50 mg/kg, po for 5 days a week; assay type: organism-based; settings: in vivo, 168 h, time 1 weeks
[27] = Toxicity in BALB/c mouse allografted with mouse 67NR cells assessed as body weight loss at 50 mg/kg, po for 5 days a week and measured 3 times a week relative to control; assay type: organism-based; settings: in vivo, 168 h, time 1 weeks
[28] = biological target: T2, Steryl-sulfatase (Homo sapiens, UniProt P08842); experiment: Inhibition of human placental STS using [3H]E1S as substrate incubated for 3 hrs by radioisotope enzymatic assay; assay type: tissue-based, Placenta
T2 sequence (P08842 whole entry): T1 sequence (whole entry)
Summary of the method: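 Purified placental STS, 5 U (1 U hydrolyses 100 μM NPS in 1 h at 37 °C), incubated with [3H]E1S (3 nM, 4 × 10⁴ Bq) and inhibitor in 20 mM Tris-HCl pH 7.4 for 3 h at 37 °C. The hydrolysis product was extracted into toluene and counted. Results are expressed as residual STS activity (%) from triplicate runs.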

[29] = Toxicity in BALB/c mouse allografted with mouse 67NR cells assessed as increase in aspartate aminotransferase levels in plasma at 50 mg/kg, po for 5 days a week; assay type: organism-based; settings: in vivo, 168 h, time 1 weeks

SMILES	Activity [2]	MTD at 168 h [3] [mg/kg]	inhibition [4]	Activity [5]	Activity [6]	Activity [7]	Activity [9]	Activity [10]	Activity [11]	Activity [12]	Activity [13]	Activity [14]	Activity [15] [%]	Activity [16]	Activity [17] [%]	Activity [18]	Activity [19]	Activity [20]	Activity [21]	Activity [22]	also measured
NS(=O)(=O)Oc1ccc(-c2cn(-c3ccc(F)cc3C(F)(F)F)nn2)cc1																					Activity [1]: 2.4%
NS(=O)(=O)Oc1ccc(-c2cn(-c3ccc(C(F)(F)F)cc3)nn2)cc1																					Activity [1]: 2.9%
NS(=O)(=O)Oc1ccc(-c2cn(-c3cc(Cl)cc(Cl)c3)nn2)cc1	Non-Toxic	50	Active	Toxic	Non-Toxic	Non-Toxic	Non-Toxic	Non-Toxic	Toxic	Toxic	Toxic	Toxic	14.5	Non-Toxic	5.1	Non-Toxic	Toxic	Toxic	Non-Toxic	Non-Toxic	inhibition in vivo at 50 mg/kg [8]: 51%; Activity [23]: Non-Toxic; Activity [24]: Non-Toxic; Activity [25]: Non-Toxic
NS(=O)(=O)Oc1ccc(-c2cn(-c3cccc(F)c3)nn2)cc1	Non-Toxic	50	Active	Toxic	Non-Toxic	Non-Toxic	Non-Toxic	Non-Toxic	Toxic	Toxic	Toxic	Toxic	13.6	Non-Toxic	5.2	Non-Toxic	Toxic	Toxic	Non-Toxic	Non-Toxic	Activity [26]: Toxic; Activity [27]: 4.5%; Activity [23]: Non-Toxic; Activity [24]: Non-Toxic; Activity [25]: Non-Toxic
NS(=O)(=O)Oc1ccc(-c2cn(-c3cccc(Cl)c3)nn2)cc1	Non-Toxic	50	Active	Toxic	Non-Toxic	Non-Toxic	Non-Toxic	Non-Toxic	Toxic	Non-Toxic	Toxic	Toxic	12.1	Non-Toxic	5.8	Non-Toxic	Toxic	Toxic	Non-Toxic	Non-Toxic	Activity [23]: Non-Toxic; Activity [24]: Non-Toxic; Activity [25]: Non-Toxic
NS(=O)(=O)Oc1ccc(-c2cn(-c3cccc(C(F)(F)F)c3)nn2)cc1																					Activity [1]: 1.3%
NS(=O)(=O)Oc1ccc(-c2cn(-c3cc(F)cc(F)c3)nn2)cc1	Non-Toxic	50	Active	Toxic	Non-Toxic	Non-Toxic	Non-Toxic	Non-Toxic	Toxic	Toxic	Toxic	Toxic	10.1	Non-Toxic	1.3	Non-Toxic	Toxic	Toxic	Non-Toxic	Non-Toxic	IC50 [28]: 0.0368 µM; Activity [26]: Toxic; Activity [27]: 4.5%; Activity [29]: Toxic; Activity [23]: Non-Toxic; Activity [24]: Non-Toxic; Activity [25]: Non-Toxic
